# What was measured:
# Adenosine receptor A3 = biological target: T1, Adenosine receptor A3 (Homo sapiens, UniProt P0DMS8); assay: Displacement of [125I]AB-MECA from human adenosine A3 receptor expressed in CHO cells; format: cell-based
# T1 sequence (P0DMS8 whole entry): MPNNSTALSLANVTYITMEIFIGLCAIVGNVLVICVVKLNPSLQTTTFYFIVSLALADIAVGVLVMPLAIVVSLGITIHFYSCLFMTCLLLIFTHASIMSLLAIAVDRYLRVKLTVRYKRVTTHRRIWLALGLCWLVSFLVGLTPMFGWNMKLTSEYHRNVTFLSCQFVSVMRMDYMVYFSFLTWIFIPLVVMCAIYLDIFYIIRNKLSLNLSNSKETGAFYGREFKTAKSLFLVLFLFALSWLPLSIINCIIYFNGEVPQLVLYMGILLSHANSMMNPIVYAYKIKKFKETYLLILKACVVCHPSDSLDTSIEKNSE
# Outline: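 Membranes from CHO cells stably expressing human A3 receptor, prepared like the A2B membranes. Incubated 90 min at 25 °C with gentle agitation, then filtered and washed 4× in ice-cold TM buffer. Nonspecific binding was defined with 1 µM IB-MECA.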
# [1] = biological target: Adenosine receptors; A1 & A2b (Homo sapiens) (UniProt P30542+P29275); assay: Selectivity for human adenosine A2b receptor over adenosine A1 receptor; format: protein assay
# [2] = biological target: Adenosine A2 receptor (Homo sapiens) (UniProt P29275+P29274); assay: Selectivity for human adenosine A2b receptor over adenosine A2a receptor; format: protein assay
# [3] = biological target: Adenosine receptors; A2b & A3 (Homo sapiens) (UniProt P29275+P0DMS8); assay: Selectivity for human adenosine A2b receptor over adenosine A3 receptor; format: protein assay
# Adenosine receptor A2b = biological target: T2, Adenosine receptor A2b (Homo sapiens, UniProt P29275); assay: Displacement of [3H]ZM241385 from human adenosine A2b receptor expressed in HEK cells; format: cell-based, HEK293
# T2 sequence (P29275 whole entry): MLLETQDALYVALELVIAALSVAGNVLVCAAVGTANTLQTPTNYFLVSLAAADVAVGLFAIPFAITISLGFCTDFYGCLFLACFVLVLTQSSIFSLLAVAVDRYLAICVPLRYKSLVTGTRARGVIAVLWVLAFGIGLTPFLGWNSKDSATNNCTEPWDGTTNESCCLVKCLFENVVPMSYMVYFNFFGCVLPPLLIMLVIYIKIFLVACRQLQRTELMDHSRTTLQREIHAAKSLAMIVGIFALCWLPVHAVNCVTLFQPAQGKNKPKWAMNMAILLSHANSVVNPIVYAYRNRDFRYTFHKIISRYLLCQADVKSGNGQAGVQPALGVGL
# Adenosine receptor A2a = Adenosine receptor A2a (Homo sapiens, UniProt P29274); assay: Displacement of [3H]ZM-241385 from human adenosine A2a receptor expressed in HEK cells; format: cell-based, HEK293
# Adenosine receptor A1 = biological target: T3, Adenosine receptor A1 (Homo sapiens, UniProt P30542); assay: Displacement of [3H]CPX from human adenosine A1 receptor expressed in CHO cells
# T3 sequence (P30542 whole entry): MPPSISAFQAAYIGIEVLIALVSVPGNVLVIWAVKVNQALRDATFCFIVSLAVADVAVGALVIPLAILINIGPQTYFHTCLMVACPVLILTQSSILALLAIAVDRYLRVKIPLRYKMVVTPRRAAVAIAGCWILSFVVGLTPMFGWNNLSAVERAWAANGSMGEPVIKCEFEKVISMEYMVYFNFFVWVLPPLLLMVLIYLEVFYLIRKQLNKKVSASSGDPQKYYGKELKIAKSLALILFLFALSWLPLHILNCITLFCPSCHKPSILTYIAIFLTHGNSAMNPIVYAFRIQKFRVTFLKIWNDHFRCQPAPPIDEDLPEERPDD
# Sequence of Adenosine receptor A2a (P29274 whole entry): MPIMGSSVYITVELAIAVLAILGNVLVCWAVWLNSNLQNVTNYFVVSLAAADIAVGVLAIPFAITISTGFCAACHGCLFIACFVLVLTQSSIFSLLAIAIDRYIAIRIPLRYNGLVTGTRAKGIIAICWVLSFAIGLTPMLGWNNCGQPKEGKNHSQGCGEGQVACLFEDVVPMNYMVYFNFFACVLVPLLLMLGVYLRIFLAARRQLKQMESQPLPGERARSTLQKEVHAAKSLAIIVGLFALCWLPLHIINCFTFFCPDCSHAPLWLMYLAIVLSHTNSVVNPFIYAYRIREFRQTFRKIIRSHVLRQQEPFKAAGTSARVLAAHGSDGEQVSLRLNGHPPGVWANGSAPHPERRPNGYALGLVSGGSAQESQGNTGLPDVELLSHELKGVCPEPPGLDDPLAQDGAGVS
structure (smiles),measurement,setting,value
CCCn1c(=O)c2[nH]c(-c3cnn(Cc4cccc(C(F)(F)F)c4)c3)nc2n(CCC)c1=O,Ki,Adenosine receptor A3,150 nM
same,Ratio Ki,[1],12
same,Ratio Ki,[2],27
same,Ratio Ki,[3],10
same,Ki,Adenosine receptor A2b,14 nM
same,Ki,Adenosine receptor A2a,400 nM
same,Ki,Adenosine receptor A1,170 nM
CCCn1c(=O)c2nc(-c3cn[nH]c3)[nH]c2n(CCC)c1=O,Ratio Ki,[1],2
same,Ratio Ki,[2],23
same,Ratio Ki,[3],2
CCCn1c(=O)c2nc(-c3cnn(Cc4cc(C(F)(F)F)ccc4Cl)c3)[nH]c2n(CCC)c1=O,Ki,Adenosine receptor A3,2800 nM
same,Ratio Ki,[1],54
same,Ratio Ki,[2],63
same,Ratio Ki,[3],129
same,Ki,Adenosine receptor A2b,22 nM
same,Ki,Adenosine receptor A2a,1400 nM
same,Ki,Adenosine receptor A1,1200 nM
CCCn1c(=O)c2[nH]c(-c3cc(NC(=O)Cc4ccc(OC)c(OC)c4)nn3C)nc2n(CCC)c1=O,Ki,Adenosine receptor A3,> 1000 nM
same,Ki,Adenosine receptor A2a,> 1000 nM
same,Ki,Adenosine receptor A1,> 1000 nM
Cn1c(=O)c2nc(-c3cnn(Cc4cccc(C(F)(F)F)c4)c3)[nH]c2n(C)c1=O,Ki,Adenosine receptor A3,1000 nM
same,Ratio Ki,[1],990
same,Ratio Ki,[2],690
same,Ratio Ki,[3],1000
same,Ki,Adenosine receptor A2b,1 nM
same,Ki,Adenosine receptor A2a,690 nM
same,Ki,Adenosine receptor A1,990 nM
CCCn1c(=O)c2nc(-c3cnn(Cc4ccc(F)c(F)c4)c3)[nH]c2n(CCC)c1=O,Ratio Ki,[1],7
same,Ratio Ki,[2],8
same,Ki,Adenosine receptor A2b,35 nM
same,Ki,Adenosine receptor A2a,280 nM
same,Ki,Adenosine receptor A1,170 nM
CCCn1c(=O)c2nc(-c3cnn(Cc4cccc(Cl)c4F)c3)[nH]c2n(CCC)c1=O,Ratio Ki,[1],9
same,Ratio Ki,[2],13
same,Ki,Adenosine receptor A2b,58 nM
same,Ki,Adenosine receptor A2a,870 nM
same,Ki,Adenosine receptor A1,530 nM
CCCn1c(=O)c2[nH]c(-c3cnn(Cc4cccc(F)c4)c3)nc2n(CCC)c1=O,Ki,Adenosine receptor A3,56 nM
same,Ratio Ki,[1],13
same,Ratio Ki,[2],18
same,Ratio Ki,[3],4
same,Ki,Adenosine receptor A2b,14 nM
same,Ki,Adenosine receptor A2a,230 nM
same,Ki,Adenosine receptor A1,170 nM
CCCn1c(=O)c2[nH]c(-c3cnn(Cc4ccccc4)c3)nc2n(CCC)c1=O,Ki,Adenosine receptor A3,170 nM
same,Ratio Ki,[1],7
same,Ratio Ki,[2],26
same,Ratio Ki,[3],15
same,Ki,Adenosine receptor A2b,11 nM
same,Ki,Adenosine receptor A2a,290 nM
same,Ki,Adenosine receptor A1,76 nM
CCCn1c(=O)c2[nH]c(-c3cn[nH]c3)nc2n(CCC)c1=O,Ki,Adenosine receptor A3,23 nM
same,Ki,Adenosine receptor A2b,9 nM
same,Ki,Adenosine receptor A2a,230 nM
same,Ki,Adenosine receptor A1,20 nM
CCCn1c(=O)c2nc(-c3cnn(CCCc4ccccc4)c3)[nH]c2n(CCC)c1=O,Ratio Ki,[1],0.7
same,Ratio Ki,[2],2
same,Ki,Adenosine receptor A2b,100 nM
same,Ki,Adenosine receptor A2a,220 nM
same,Ki,Adenosine receptor A1,77 nM
CCCn1c(=O)c2nc(-c3cnn(Cc4cccc(Cl)c4)c3)[nH]c2n(CCC)c1=O,Ratio Ki,[1],2
same,Ratio Ki,[2],4
same,Ki,Adenosine receptor A2b,18 nM
same,Ki,Adenosine receptor A2a,79 nM
same,Ki,Adenosine receptor A1,31 nM
